Shown are actives, neighbours in structure and some others; about 1.6% of the full set was active somewhere.
NR1D1 modulator = Rev-erb alpha (human) modulation | P20393 | Rev-erbα–FITC-DNA binding, fluorescence polarization, 90 min | activity, % at 10 µM | 370,000 compounds, 0.79% hits | AID 1259318;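 active = activity above about 14%, limit read from the data; passing the limit was not always enough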;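 note: 0% = DMSO wells with 35 nM protein and 100% = DMSO wells with 750 nM protein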
Target sequence (P20393 whole entry, looked up): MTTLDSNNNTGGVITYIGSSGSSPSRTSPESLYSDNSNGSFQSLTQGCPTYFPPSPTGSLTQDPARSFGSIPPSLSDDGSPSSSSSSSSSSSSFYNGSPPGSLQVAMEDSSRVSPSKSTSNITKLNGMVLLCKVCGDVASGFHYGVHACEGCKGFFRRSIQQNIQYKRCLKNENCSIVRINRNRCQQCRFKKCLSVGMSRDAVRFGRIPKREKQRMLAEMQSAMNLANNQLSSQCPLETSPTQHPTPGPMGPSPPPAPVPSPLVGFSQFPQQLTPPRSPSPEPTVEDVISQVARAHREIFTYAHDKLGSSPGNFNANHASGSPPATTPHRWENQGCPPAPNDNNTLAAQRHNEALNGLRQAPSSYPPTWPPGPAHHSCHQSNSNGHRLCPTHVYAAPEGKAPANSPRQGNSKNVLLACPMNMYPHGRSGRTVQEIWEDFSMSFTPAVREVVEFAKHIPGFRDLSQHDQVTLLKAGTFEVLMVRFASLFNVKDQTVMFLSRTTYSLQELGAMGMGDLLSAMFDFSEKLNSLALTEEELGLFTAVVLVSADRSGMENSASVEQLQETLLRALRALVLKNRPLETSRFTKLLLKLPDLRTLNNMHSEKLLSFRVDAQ
NR2E3 ag-1 = human photoreceptor-specific nuclear receptor agonism; Q9Y5X4; CHO-S Gal4-NCOR/VP16-NR2E3 two-hybrid, luciferase; inhibition of corepressor binding, % at 3.98 µM; 360,000 compounds, 0.35% hits;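 active = inhibition above the mean of all tested compounds plus 3 SD, cut at about 70% in these data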;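 note: 0% = DMSO with NR2E3 transfected cells and 100% = cells lacking NR2E3 construct; higher means lower luciferase signal from less NR2E3 corepressor binding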
PKA-R1A act = activates the PKA-R1A holoenzyme complex; P00514+P68181; activation, % at 11.4 µM; 340,000 compounds, 0.083% hits; PKA-R1A dissociation, Cy5-IP20 fluorescence polarization; scaled: DMSO 0%, 113 µM cGMP 100%;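 active = percent activation above the mean of all tested compounds plus 3 SD, cut at about 19% in these data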;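 note: higher means more PKAc released from R1A so a rise in polarization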
PKA-R2B act = PKA-R2B complex activation; 340,000 compounds, 0.079% hits; AID 504700; PKA-R2B holoenzyme dissociation, Cy5-IP20 fluorescence polarization; R2B truncated from residue 108, S112A mutant; 0% DMSO only, 100% 113 µM cGMP; activation, % at 11.4 µM; P22694+P31323;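 active = activation above a cutoff set at the mean over all compounds plus 3 SD, cut at about 18% in these data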;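 note: higher means more holoenzyme dissociation and a rise in polarization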
NR2E3 ag-2 = activates human photoreceptor nuclear receptor NR2E3; Q9Y5X4; GST-NR2E3/biotin-RetCOR TR-FRET, 1536-well; inhibition of corepressor binding, % at 4.78 µM; 320,000 compounds, 0.12% hits;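 active = percent inhibition above the cutoff of mean plus 3 SD of all tested compounds, set per screening campaign, cut at about 20% in these data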;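 note: 0% = DMSO wells and 100% = biotin wells as full block of FRET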
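Assay system: NR2E3–RetCOR corepressor complex. Quantity: 1.35 nM GST-NR2E3. Buffer or medium: pH 7.5 Tris-based buffer. Reagent: biotinylated RetCOR corepressor at 7 nM final. Schedule: 5 h at 4 °C. Detection: TR-FRET, emission read at 617 and 671 nm. Replicates: one well per compound, singlicate testing.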
PG9 Ab binder = small molecules binding HIV-1 gp120 antibody PG9. TR-FRET gp120-PG9 antibody binding. inhibition, % at 6.7 µM. 360,000 compounds, 0.43% hits. AID 624416; in the data active = inhibition above about 8.5%
NR1D1 mod conf = confirmation of modulators of human Rev-erb alpha DNA binding; shares compounds with NR1D1 modulator; Rev-erb alpha FITC-DNA binding, fluorescence polarization, 90 min; activation, % at 25 µM; 3,000 compounds, 61% hits;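 active = activation at or above a set limit, or at least 3 SD above the negative control mean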;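 note: 0% = 35 nM protein with DMSO and 100% = 750 nM protein high control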
RORg DNA counter = counter-screen for Rev-erb alpha modulators: RORgamma DNA binding. purified RORgamma protein-FITC-DNA binding, fluorescence polarization. AID 1259320. 910 compounds, 8% hits. IC50, µM. shares compounds with NR1D1 modulator;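 active = Compounds whose fitted half-maximal concentration for disrupting protein-DNA binding is below 10 micromolar; the record names Rev-erb in its text, so the target is in doubt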
Starred values were filed as active, the others as inactive; i = inactive; nt = not tested or not shown.

SMILES	NR1D1 modulator	NR2E3 ag-1	PKA-R1A act	PKA-R2B act	NR2E3 ag-2	PG9 Ab binder	others
CN1C(=O)/C(=C\c2ccc(N3CCCCC3)o2)C(=O)NC1=S	109.9*	-50.3	-4.5	-3.7	-2.1	-10.2	NR1D1 mod conf=132.5*;RORg DNA counter=i
CC1(C)C(C(=O)N2CCN(c3ccc(Cl)cc3)CC2)C1(C)C	7.1	-6.2	-8.7	0.6	-2.7	0.6
CCCC(=O)N1c2ccc(Cl)cc2C(c2ccccc2)=NCC1C(=O)NC(C)(C)C (stereo not drawn)	-5.6	nt	nt	nt	nt	nt
Oc1ccccc1-c1ccccc1	-2.8	nt	nt	nt	nt	nt
S=C(SSC(=S)N1CCCCC1)N1CCCCC1	1.7	nt	nt	nt	nt	nt

Bioassay records deposited in PubChem BioAssay by several laboratories.
